Assay results as given in ChEMBL document CHEMBL3232966, “A new potential approach to block HIV-1 replication via protein-protein interaction and strand-transfer inhibition” (Bioorg Med Chem, 2014).
Calls of active or inactive are those of the source. No cut-off for these calls is given here.

Key:
[1] = Inhibition of His-6-tagged HIV-1 integrase-recombinant flag-tagged LEDGF/p75 (unknown origin) interaction at 100 uM after 1hr by AlphaScreen assay
[2] = Inhibition of His-6-tagged HIV-1 integrase-recombinant flag-tagged LEDGF/p75 (unknown origin) interaction after 1hr by AlphaScreen assay
How it was run: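 AlphaScreen. Ni-chelate acceptor and anti-flag donor beads were added (20 µg/ml each final), then incubated 1 h at 30 °C in low light. Acceptor-bead light emission was read.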

[3] = Selectivity index, ratio of CC50 for human MT4 cells to EC50 for HIV-1 3B; assay type: toxicity, cell-based; conditions: read-out: Ratio CC50/EC50
How it was run: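 Ratio CC50/EC50. CC50 comes from the MTT viability assay on uninfected MT-4 cells. EC50 comes from the MTT protection assay on MT-4 cells infected with HIV(IIIB).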

[4] = tested on: Human immunodeficiency virus 1; test: Antiviral activity against HIV-1 3B infected in MT4 cells assessed as inhibition of virus-induced cytopathic effect by MTT assay; assay type: functional, organism-based; conditions: Human immunodeficiency virus 1, 3B
How it was run: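 MT-4 lymphocytes infected with 100–300 CCID50 of HIV(IIIB) stock (CCID50 titrated on MT-4 cells), with fivefold serial compound dilutions. Protection against virus-induced cytopathic effect read by MTT reduction to formazan, measured spectrophotometrically. EC50 = concentration giving 50% protection against CPE.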

[5] = Cytotoxicity against human MT4 cells assessed as cell viability by MTT assay; assay type: cell-based
How it was run: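 Uninfected MT-4 lymphocytes exposed to fivefold serial compound dilutions, run in parallel with the antiviral test. Viability read by MTT reduction to formazan by mitochondrial dehydrogenase, measured spectrophotometrically. CC50 = concentration lowering MT-4 viability by 50%.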

[6] = molecular target: Human immunodeficiency virus type 1 integrase (Human immunodeficiency virus 1, UniProt Q7ZJM1); test: Inhibition of HIV-1 integrase strand transfer activity using 3'-end biotin labelled oligonucleotide/5'-end digoxigenin labelled oligonucleotide as substrate after 1 hr by ELISA
How it was run: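 ELISA strand-transfer assay. Integrase (diluted in 750 mM NaCl, 10 mM Tris pH 7.6, 10% glycerol, 1 mM β-mercaptoethanol; 1.6 µM) was mixed with annealed oligonucleotides (7 nM): a 3'-biotin strand plus a 5'-digoxigenin strand lacking 3'-terminal GT. Buffer contained MgCl2, DTT, HEPES pH 7.5, 5% PEG and 15% DMSO. Incubation 1 h at 37 °C, NaOH denaturation, detection on avidin-coated plates.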

Chain of Human immunodeficiency virus type 1 integrase (Q7ZJM1 whole entry): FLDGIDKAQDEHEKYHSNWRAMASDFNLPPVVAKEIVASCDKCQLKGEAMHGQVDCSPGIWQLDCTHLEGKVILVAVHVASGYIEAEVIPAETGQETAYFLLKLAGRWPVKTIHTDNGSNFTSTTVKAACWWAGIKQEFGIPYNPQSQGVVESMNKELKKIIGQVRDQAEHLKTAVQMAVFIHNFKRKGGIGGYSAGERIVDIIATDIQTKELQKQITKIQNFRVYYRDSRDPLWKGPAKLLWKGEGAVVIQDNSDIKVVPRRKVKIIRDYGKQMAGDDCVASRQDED

SMILES | inhibition [1] | IC50 [2] | selectivity ratio [3] | EC50 [4] | CC50 [5] | IC50 [6]
COc1ccc2c(c1)c(C(=O)C1=C(O)C(=O)OC1)cn2Cc1ccc(C(C)(C)C)cc1 | 93% | 17.1 µM |  |  |  | 
COc1cccc2c1c(C(=O)/C=C(\O)C(=O)O)cn2Cc1ccc(F)cc1 |  | 36.2 µM | 70 |  |  | 
O=C1OCC(C(=O)c2cn(Cc3ccc(-c4ccccc4)cc3)c3ccc(Cl)cc23)=C1O | 80% | 21.8 µM |  |  |  | 
COc1ccc2c(c1)c(C(=O)C1=C(O)C(=O)OC1)cn2Cc1c(C)cc(C)cc1C | 82% | 33.2 µM |  |  |  | 
Cc1cc(C)cc(Cn2cc(C(=O)/C=C(\O)C(=O)O)c3cc(Cl)ccc32)c1 | inactive |  | > 2 | 56.1 µM | > 125 µM | 
COc1ccc2c(c1)c(C(=O)C1=C(O)C(=O)OC1)cn2Cc1ccc(C(F)(F)F)cc1C(F)(F)F | 61% | 39.5 µM |  |  |  | 
O=C(O)/C(O)=C/C(=O)c1cn(Cc2ccc(C(F)(F)F)cc2C(F)(F)F)c2ccc(Cl)cc12 | 80% | 3.8 µM |  |  |  | 
O=C1OCC(C(=O)c2cn(Cc3ccc(-c4ccccc4)cc3)c3ccc(F)cc23)=C1O | 89% | 15.8 µM |  |  |  | 
Cc1cc(C)c(Cn2cc(C(=O)/C=C(\O)C(=O)O)c3cc(F)ccc32)c(C)c1 | 71% | 15.2 µM | 21 | 5.14 µM | 104 µM | 2.51 µM
Cc1cc(C)cc(Cn2cc(C(=O)/C=C(\O)C(=O)O)c3cc(F)ccc32)c1 | 26% |  |  |  |  | 
Cc1cc(C)cc(Cn2cc(C(=O)/C=C(\O)C(=O)O)c3c(O)cccc32)c1 |  | 3.5 µM | 10 | 4.63 µM | 44 µM | 
Cc1cc(C)c(Cn2cc(C(=O)/C=C(\O)C(=O)O)c3cc(Cl)ccc32)c(C)c1 | 59% | > 100 µM |  |  |  | 
COc1ccc2c(c1)c(C(=O)C1=C(O)C(=O)OC1)cn2Cc1ccc(C(F)(F)F)cc1 | 65% | 52.2 µM |  |  |  | 
O=C(O)/C(O)=C/C(=O)c1cn(Cc2ccc(C(F)(F)F)cc2)c2ccc(Cl)cc12 | 80% | 32.9 µM | 5 | 5.09 µM | 23 µM | 0.26 µM
O=C1OCC(C(=O)c2cn(Cc3ccc(C(F)(F)F)cc3C(F)(F)F)c3ccc(Cl)cc23)=C1O | 86% | 21.5 µM |  |  |  | 
Cc1cc(C)c(Cn2cc(C(=O)C3=C(O)C(=O)OC3)c3cc(F)ccc32)c(C)c1 | 81% | 5.6 µM | 2 | 49 µM | 107 µM | 
O=C(O)/C(O)=C/C(=O)c1cn(Cc2ccc(-c3ccccc3)cc2)c2ccc(Cl)cc12 | 31% |  |  |  |  | 
O=C1OCC(C(=O)c2cn(Cc3ccc(C(F)(F)F)cc3C(F)(F)F)c3ccc(F)cc23)=C1O | 37% |  |  |  |  | 
COc1ccc2c(c1)c(C(=O)/C=C(\O)C(=O)O)cn2Cc1cc(C)cc(C)c1 | 89% | 53.9 µM | 23 | 2.24 µM | 51 µM | 1.09 µM

SMILES | inhibition [1] | IC50 [2] | selectivity ratio [3] | EC50 [4] | CC50 [5] | IC50 [6]
CC(C)(C)c1ccc(Cn2cc(C(=O)C3=C(O)C(=O)OC3)c3cc(F)ccc32)cc1 | 96% | 36.2 µM |  |  |  | 
Cc1cc(C)cc(Cn2cc(C(=O)C3=C(O)C(=O)OC3)c3cc(Cl)ccc32)c1 | 96% | 23.1 µM | 3 | 16.9 µM | 53.5 µM | 
O=C1OCC(C(=O)c2cn(Cc3ccc(C(F)(F)F)cc3)c3ccc(F)cc23)=C1O | 65% | 12.2 µM |  |  |  | 
O=C(O)/C(O)=C/C(=O)c1cn(Cc2ccc(-c3ccccc3)cc2)c2ccc(F)cc12 | 72% | 8.1 µM |  |  |  | 
COc1ccc2c(c1)c(C(=O)C1=C(O)C(=O)OC1)cn2Cc1ccc(-c2ccccc2)cc1 | 51% |  |  |  |  | 
COc1ccc2c(c1)c(C(=O)C1=C(O)C(=O)OC1)cn2Cc1cc(C)cc(C)c1 | 66% |  |  |  |  | 
CC(C)(C)c1ccc(Cn2cc(C(=O)/C=C(\O)C(=O)O)c3cc(F)ccc32)cc1 | 33% |  |  |  |  | 
Cc1cc(C)c(Cn2cc(C(=O)C3=C(O)C(=O)OC3)c3cc(Cl)ccc32)c(C)c1 | 85% | 23.6 µM | 2 | 19.8 µM | 40.5 µM | 
Cc1cc(C)cc(Cn2cc(C(=O)C3=C(O)C(=O)OC3)c3cc(F)ccc32)c1 | 73% | 20.3 µM |  |  |  | 
COc1ccc2c(c1)c(C(=O)/C=C(\O)C(=O)O)cn2Cc1ccc(C(F)(F)F)cc1C(F)(F)F | 33% |  |  |  |  | 
CC(C)(C)c1ccc(Cn2cc(C(=O)/C=C(\O)C(=O)O)c3cc(Cl)ccc32)cc1 | 88% | 10 µM |  |  |  | 
O=C(O)/C(O)=C/C(=O)c1cn(Cc2ccc(C(F)(F)F)cc2C(F)(F)F)c2ccc(F)cc12 | inactive |  |  |  |  | 
CC(C)(C)c1ccc(Cn2cc(C(=O)C3=C(O)C(=O)OC3)c3cc(Cl)ccc32)cc1 | 83% | 52.5 µM | 2 | 23.4 µM | 53 µM | 
O=C1OCC(C(=O)c2cn(Cc3ccc(C(F)(F)F)cc3)c3ccc(Cl)cc23)=C1O | 92% | 12.3 µM |  |  |  | 
COc1ccc2c(c1)c(C(=O)/C=C(\O)C(=O)O)cn2Cc1ccc(-c2ccccc2)cc1 | 59% | > 100 µM |  |  |  | 
O=C(O)/C(O)=C/C(=O)c1cn(Cc2ccc(C(F)(F)F)cc2)c2ccc(F)cc12 | 77% | 17.8 µM | 2 | 7.83 µM | 15 µM | 1.55 µM
COc1ccc2c(c1)c(C(=O)/C=C(\O)C(=O)O)cn2Cc1ccc(C(C)(C)C)cc1 | 65% | 91.7 µM |  |  |  | 
COc1ccc2c(c1)c(C(=O)/C=C(\O)C(=O)O)cn2Cc1c(C)cc(C)cc1C | 72% | 33.1 µM | 8 | 3.23 µM | 23.5 µM | 0.42 µM
COc1ccc2c(c1)c(C(=O)/C=C(\O)C(=O)O)cn2Cc1ccc(C(F)(F)F)cc1 | 40% |  |  |  |  | 
